This is an account of results in article PMC5800744 (ACS chemical neuroscience, 2015).

In one data set the test system is MMP-9. The settings on record: cited from earlier work.
The test system of data set [1] is cortical lesion after controlled cortical impact. The settings on record: TBI mice; routes of administration and dose regimens different; cited from earlier work.
Another data set has as its system HepG2 cells. Description: XTT cytotoxicity assay. The format is cell-based. The procedure, abridged:
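XTT viability in HepG2 cells, run in triplicate, with IC50 obtained by curve fitting.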

Data set [2] can be described thus: Water solubility determination. The settings on record: saturated solution in water. The format is physicochemical. An outline of the steps: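 A saturated solution of test compound in water was centrifuged. The supernatant was quantified by UPLC with UV detection at 245 nm against calibration curves from known concentrations. The relative value compares the solubilities of the two compounds measured this way.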

Data set [3] deals with red blood cells (horse whole blood). The data set can be described thus: Hemolysis of red blood cells. The format is cell-based. The settings on record: up to concentrations of 160 μM; 37 °C, 1 h. The procedure, abridged: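 Horse whole-blood RBCs were pelleted at 7 000g and washed three times in 0.1 M PBS. Test compound, from DMSO stock, was incubated with RBCs in PBS at final 5–160 μM for 1 h at 37 °C, in duplicate. Controls were Triton X-100 (positive) and DMSO/PBS (negative). Samples were spun at 13 000g, supernatant absorbance was read at 541 nm, and IC50 was calculated from the plotted data.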

Data set [4] is described as follows: PK and brain distribution after single iv dose. The format is in vivo, mice (male C57Bl/6J). The following applies: male mice.
Where [5] appears, read: 2 after single iv dose of 2 (6.3 mg/kg), plasma.
Setting [6] is: 2 in brain after single iv dose of 2 (6.3 mg/kg).
The mark [7] stands for this setting: 2 in brain after single iv dose of 3 (7.8 mg/kg).
[8] abbreviates: 2 in plasma after single iv dose of 2 (6.3 mg/kg).
Setting [9] is: 2 in plasma after single iv dose of 3 (7.8 mg/kg).

≈ marks a conversion by molar mass, not a printed value.

“TIMP-1: tissue inhibitor of matrix metalloproteinase-1”: in the data set on MMP-9 (time the inhibitor remains complexed with the target), the residence time is 7.9 min.

Regarding `O=S(=O)(CC1CS1)c1ccc(Oc2ccccc2)cc1` (centres unmarked) [SB-3CT], the “reduction in brain damage” value in data set [1] is reported as 14%.

As a reminder, the IC50 is the concentration needed to halve the response being measured. As usually defined, the aqueous solubility is the concentration that dissolves in the medium under given conditions. The term Ki denotes a measure of affinity in units of concentration, obtained from inhibition or displacement. As usually defined, the Vd is the apparent volume that relates the amount in the body to the concentration in plasma or blood. A low value points to confinement near the circulation. With `O=S(=O)(CC1CS1)c1ccc(Oc2ccc(O)cc2)cc1` (centres unmarked) [Compound 2, p-hydroxy SB-3CT], in the data set on HepG2 cells, the IC50 was determined as 114 ± 1 µM. The compound further yielded an aqueous solubility in data set [2] of 22.2 µg/mL (≈ 68.9 µM). Also, the “hemolysis of red blood cells” value in data set [3] is given as “not observed”. Further, on MMP-9 (MMP-9), the Ki was 0.16 ± 0.08 µM. Further, the brainAUC/plasmaAUC in data set [4] (2 after single iv dose of 2 (6.3 mg/kg)) is recorded as 1.2. In data set [4] (setting [5]), this compound yielded a CL of 105 mL/min/kg and a Vd of 0.850 L/kg. The brainAUC/plasmaAUC in data set [4] (2 after single iv dose of 3 (7.8 mg/kg)) was found to be 0.53. In data set [4] (setting [6]), the AUC0-last worked out at 232 pmol·min/mg, the “AUC0-∞” value came out at 235 pmol·min/mg, the t1/2α is 3.0 min and the t1/2β is on record as 49 min. Moreover, in data set [4] (setting [7]), the AUC0-last amounted to 26 pmol·min/mg, the “AUC0-∞” value was determined as 27 pmol·min/mg, the t1/2α came to 3.1 min and the t1/2β came out at 8.3 min. Moreover, in data set [4] (setting [8]), the AUC0-last amounted to 189 µM·min, the “AUC0-∞” value stood at 195 µM·min, the t1/2α turned out to be 3.4 min and the t1/2β came to 45 min. Besides, in data set [4] (setting [9]), the AUC0-last worked out at 49 µM·min, the “AUC0-∞” value is 49 µM·min, the t1/2α came to 3.0 min and the t1/2β was 6.5 min.
